Laboratory results: ChEMBL document CHEMBL1150144, “Total synthesis and biological evaluation of (5Z,9Z)-5,9-hexadecadienoic acid, an inhibitor of human topoisomerase I” (J Nat Prod, 2002)
≈ marks a conversion by molar mass, not a printed value. Calls of active or inactive are those of the source. The rule behind the calls is not given here.

Assays:
Staphylococcus aureus = assay: Antimicrobial activity against Staphylococcus aureus ATCC 25923 after overnight incubation; format: functional
Method in brief: (§1)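 MIC read after overnight incubation of fatty acid with each organism at 37 °C. Endpoint was the highest dilution preventing growth, compared with an uninoculated chemical-control well. Data come from at least three separate experiments in duplicate.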

Enterococcus faecalis = assay: Antimicrobial activity against Streptococcus faecalis ATCC 29212 after overnight incubation; format: functional; method in brief: as §1
Pseudomonas aeruginosa = assay: Antimicrobial activity against Pseudomonas aeruginosa ATCC 27853 after overnight incubation; format: functional; method in brief: as §1
Escherichia coli = assay: Antimicrobial activity against Escherichia coli ATCC 25922 after overnight incubation; format: functional; method in brief: as §1
[1] = biological target: T1, DNA topoisomerase 1 (Homo sapiens) (UniProt P11387); assay: Inhibition of human DNA topoisomerase 1 assessed as inhibition of uncoiling of supercoiled Tetrahymena pHOT1 DNA at 800 uM after 30 mins by agarose gel electrophoresis
T1 sequence (whole entry): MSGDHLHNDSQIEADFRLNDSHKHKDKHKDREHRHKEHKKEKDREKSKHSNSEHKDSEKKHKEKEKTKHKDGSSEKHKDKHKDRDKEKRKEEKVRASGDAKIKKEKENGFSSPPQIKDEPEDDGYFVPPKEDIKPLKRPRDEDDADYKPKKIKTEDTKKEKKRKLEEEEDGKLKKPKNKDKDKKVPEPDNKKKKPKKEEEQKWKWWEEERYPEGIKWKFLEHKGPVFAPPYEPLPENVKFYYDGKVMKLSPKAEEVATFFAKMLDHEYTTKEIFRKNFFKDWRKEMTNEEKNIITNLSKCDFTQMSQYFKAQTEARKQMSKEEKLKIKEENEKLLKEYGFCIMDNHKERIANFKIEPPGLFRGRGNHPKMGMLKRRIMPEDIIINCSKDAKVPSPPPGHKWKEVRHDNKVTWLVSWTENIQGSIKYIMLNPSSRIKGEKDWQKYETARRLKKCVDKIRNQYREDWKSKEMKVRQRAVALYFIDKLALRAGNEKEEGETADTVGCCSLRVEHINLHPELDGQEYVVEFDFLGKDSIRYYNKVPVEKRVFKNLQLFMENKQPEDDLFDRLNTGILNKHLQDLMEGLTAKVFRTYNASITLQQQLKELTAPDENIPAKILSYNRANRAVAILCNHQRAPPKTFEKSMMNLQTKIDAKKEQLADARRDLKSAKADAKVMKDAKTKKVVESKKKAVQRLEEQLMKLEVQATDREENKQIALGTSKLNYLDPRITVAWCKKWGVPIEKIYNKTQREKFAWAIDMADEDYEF
Method in brief: (§2)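 Human placental topoisomerase I (1 unit relaxes 0.5 µg DNA in 15 min at 37 °C) was used with 0.25 µg supercoiled pHOT1 plasmid. Fatty acids in DMSO were tested at final 1000, 800, 500, 100 and 10 µM for 30 min at 37 °C. Reactions were stopped with SDS, then proteinase K (final 0.05 mg/mL, 30 min, 37 °C). Products were run on 1% agarose, stained with ethidium bromide, and bands imaged and quantitated.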

DNA topoisomerase 1 [2] = biological target: T2, DNA topoisomerase 1 (Homo sapiens, UniProt P11387); assay: Inhibition of human DNA topoisomerase 1
T2 sequence (P11387 whole entry): T1 sequence (whole entry)

[3] = biological target: T1, DNA topoisomerase 1 (Homo sapiens); assay: Inhibition of human DNA topoisomerase 1 assessed as inhibition of uncoiling of supercoiled Tetrahymena pHOT1 DNA at > 1000 uM after 30 mins by agarose gel electrophoresis; method in brief: as §2
DNA topoisomerase 1 [4] = biological target: T2, DNA topoisomerase 1; assay: Inhibition of DNA topoisomerase 1
[5] = biological target: T1, DNA topoisomerase 1 (Homo sapiens); assay: Inhibition of human DNA topoisomerase 1 assessed as inhibition of uncoiling of supercoiled Tetrahymena pHOT1 DNA at […] after 30 mins by agarose gel electrophoresis

Compound: CCCCCC/C=C\CC/C=C\CCCC(=O)O
- MIC (Staphylococcus aureus): 80 µM (≈ 20.2 µg/mL)
- MIC (Enterococcus faecalis): 200 µM (≈ 50.5 µg/mL)
- Activity (Pseudomonas aeruginosa): inactive
- Activity (Escherichia coli): inactive
- inhibition [1]: Active

Compound: CCCCCCCCCCCCCCCCC/C=C\CC/C=C\CCCC(=O)O
- IC50 (DNA topoisomerase 1 [2]): 0.9 µM

Compound: CCCCCCC#CCCC#CCCCC(=O)O
- inhibition [3]: inactive

Compound: CCCCCCCC/C=C/CCCCCCCC(=O)O [ELAIDIC ACID]
- IC50 (DNA topoisomerase 1 [4]): > 1000 µM

Compound: CCCCCCCCCCCCCCCC(=O)O [PALMITIC ACID]
- MIC (Staphylococcus aureus): > 400 µM
- MIC (Enterococcus faecalis): > 400 µM
- MIC (Pseudomonas aeruginosa): > 400 µM
- MIC (Escherichia coli): > 400 µM
- inhibition [5]: inactive

Compound: CCCCCCCC/C=C\CCCCCCCC(=O)O [OLEIC ACID]
- IC50 (DNA topoisomerase 1 [4]): 31 µM

Compound: CC(C)CCC/C=C\CC/C=C\CCCC(=O)O
- MIC (Staphylococcus aureus): 240 µM (≈ 60.6 µg/mL)
- MIC (Enterococcus faecalis): 160 µM (≈ 40.4 µg/mL)
